Source: paper PMC3574199 (Bioorganic & medicinal chemistry, 2012)

How the values were obtained:
Type in all cases: biochemical
murine macrophage iNOS = murine macrophage iNOS (Mus musculus, UniProt P29477); assay: Nitric oxide hemoglobin capture assay, iNOS; settings: for selectivity n/i: ratio of Ki (iNOS) to Ki (nNOS)
rat nNOS = rat nNOS (Rattus norvegicus, UniProt P29476); assay: Nitric oxide hemoglobin capture assay, nNOS
How it was run: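 Recombinant rat nNOS was expressed in E. coli. Assays ran at room temperature in 100 mM Hepes pH 7.4 with 10 µM L-arginine, 1.6 mM CaCl2, 11.6 µg/mL calmodulin, 100 µM DTT, 100 µM NADPH, 6.5 µM H4B and 3.0 µM oxyhemoglobin. Enzyme addition started the reaction, and initial rates came from NO-hemoglobin formation at 401 nm over 60 sec. Ki = IC50/(1+[S]/Km), Km 1.3 µM.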

bovine eNOS = bovine eNOS (Bos taurus, UniProt P29473); assay: Nitric oxide hemoglobin capture assay, eNOS; settings: for selectivity n/e: ratio of Ki (eNOS) to Ki (nNOS)

Sequence of murine macrophage iNOS (P29477 whole entry): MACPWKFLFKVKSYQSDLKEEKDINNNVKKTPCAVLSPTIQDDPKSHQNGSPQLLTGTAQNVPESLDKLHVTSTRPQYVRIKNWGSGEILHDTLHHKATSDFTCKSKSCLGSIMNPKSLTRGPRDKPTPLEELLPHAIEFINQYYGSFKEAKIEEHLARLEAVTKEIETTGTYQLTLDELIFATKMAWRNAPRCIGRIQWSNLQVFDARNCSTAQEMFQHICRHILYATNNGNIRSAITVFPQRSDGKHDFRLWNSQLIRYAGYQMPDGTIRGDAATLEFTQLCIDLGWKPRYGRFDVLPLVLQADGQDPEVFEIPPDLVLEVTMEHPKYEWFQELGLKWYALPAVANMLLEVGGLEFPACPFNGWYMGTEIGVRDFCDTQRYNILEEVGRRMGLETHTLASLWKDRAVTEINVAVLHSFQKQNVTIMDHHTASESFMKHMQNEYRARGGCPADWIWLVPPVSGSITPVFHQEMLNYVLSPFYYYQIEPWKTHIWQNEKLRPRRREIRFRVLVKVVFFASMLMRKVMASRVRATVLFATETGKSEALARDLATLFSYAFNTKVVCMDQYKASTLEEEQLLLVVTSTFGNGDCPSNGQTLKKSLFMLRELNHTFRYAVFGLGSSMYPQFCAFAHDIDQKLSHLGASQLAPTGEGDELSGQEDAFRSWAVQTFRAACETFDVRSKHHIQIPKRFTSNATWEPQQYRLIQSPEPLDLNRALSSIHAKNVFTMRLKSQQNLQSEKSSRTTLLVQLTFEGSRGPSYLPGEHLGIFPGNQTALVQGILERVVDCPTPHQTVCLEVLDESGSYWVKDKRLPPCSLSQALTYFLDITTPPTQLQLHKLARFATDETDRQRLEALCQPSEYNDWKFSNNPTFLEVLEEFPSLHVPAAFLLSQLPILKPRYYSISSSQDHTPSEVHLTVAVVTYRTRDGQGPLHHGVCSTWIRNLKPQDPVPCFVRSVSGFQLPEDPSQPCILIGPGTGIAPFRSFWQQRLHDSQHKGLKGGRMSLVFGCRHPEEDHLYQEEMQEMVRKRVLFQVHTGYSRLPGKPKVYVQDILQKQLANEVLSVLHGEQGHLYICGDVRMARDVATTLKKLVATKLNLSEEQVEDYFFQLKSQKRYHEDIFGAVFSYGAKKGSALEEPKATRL
Sequence of rat nNOS (P29476 whole entry): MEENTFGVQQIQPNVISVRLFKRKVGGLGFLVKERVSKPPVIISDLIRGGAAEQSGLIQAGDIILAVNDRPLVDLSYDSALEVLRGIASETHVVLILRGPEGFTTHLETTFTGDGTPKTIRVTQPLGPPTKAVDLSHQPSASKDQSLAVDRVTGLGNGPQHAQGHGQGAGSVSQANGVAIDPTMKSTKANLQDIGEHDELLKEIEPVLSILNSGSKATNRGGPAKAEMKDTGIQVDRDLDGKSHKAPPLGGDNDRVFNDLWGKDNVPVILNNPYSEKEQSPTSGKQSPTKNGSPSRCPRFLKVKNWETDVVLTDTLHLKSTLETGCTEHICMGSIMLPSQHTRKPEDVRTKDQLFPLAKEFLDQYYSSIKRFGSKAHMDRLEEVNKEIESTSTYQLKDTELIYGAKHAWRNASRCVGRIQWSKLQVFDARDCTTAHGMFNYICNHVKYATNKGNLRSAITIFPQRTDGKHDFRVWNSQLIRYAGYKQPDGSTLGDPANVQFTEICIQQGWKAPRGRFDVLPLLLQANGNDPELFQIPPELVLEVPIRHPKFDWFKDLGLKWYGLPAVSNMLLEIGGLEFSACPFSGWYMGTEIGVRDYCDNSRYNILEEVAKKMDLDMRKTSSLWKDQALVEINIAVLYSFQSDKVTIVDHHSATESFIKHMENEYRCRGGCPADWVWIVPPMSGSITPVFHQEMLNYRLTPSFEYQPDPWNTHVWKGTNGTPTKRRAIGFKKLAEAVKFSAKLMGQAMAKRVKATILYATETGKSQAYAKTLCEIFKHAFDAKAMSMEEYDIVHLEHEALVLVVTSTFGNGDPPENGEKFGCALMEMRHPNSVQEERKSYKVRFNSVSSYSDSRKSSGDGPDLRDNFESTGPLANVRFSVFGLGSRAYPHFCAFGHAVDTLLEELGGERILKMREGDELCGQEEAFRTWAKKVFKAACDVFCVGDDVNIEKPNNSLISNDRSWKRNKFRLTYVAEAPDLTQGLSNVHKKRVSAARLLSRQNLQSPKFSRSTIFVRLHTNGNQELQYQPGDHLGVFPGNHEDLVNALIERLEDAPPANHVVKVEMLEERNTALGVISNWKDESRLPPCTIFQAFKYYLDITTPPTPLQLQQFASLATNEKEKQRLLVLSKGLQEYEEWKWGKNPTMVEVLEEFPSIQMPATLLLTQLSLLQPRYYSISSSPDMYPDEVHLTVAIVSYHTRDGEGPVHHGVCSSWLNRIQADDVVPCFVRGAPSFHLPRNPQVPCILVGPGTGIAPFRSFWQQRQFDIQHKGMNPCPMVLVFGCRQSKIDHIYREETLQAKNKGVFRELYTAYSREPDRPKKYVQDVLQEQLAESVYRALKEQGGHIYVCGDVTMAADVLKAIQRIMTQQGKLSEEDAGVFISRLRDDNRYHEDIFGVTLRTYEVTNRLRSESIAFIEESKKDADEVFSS

Row | Ki (murine macrophage iNOS) | Ki (rat nNOS) | Structure (SMILES) | selectivity n/i (murine macrophage iNOS) | Ki (bovine eNOS) | selectivity n/e (bovine eNOS)
1 | 10 µM | 0.14 µM | Cc1cccc(C2CC2NCCO[C@H]2CNC[C@H]2Cc2cc(C)cc(N)n2)c1 (mixture of isomers) [(±) 2c, 4-Methyl-6-(((3R,4R)-4-(2-((1S,2R/1R,2S)-2-m-tolylcyclopropylamino)ethoxy)pyrrolidin-3-yl)methyl)pyridin-2-amine] |  |  | 
2 | 0.86 µM | 0.071 µM | Cc1cc(N)nc(C[C@@H]2CNC[C@@H]2OCCNC2CC2c2cccc(Cl)c2)c1 (mixture of isomers) [(±) 2d, 6-(((3R,4R)-4-(2-((1S,2R/1R,2S)-2-(3-Clorophenyl)cyclopropylamino)ethoxy)pyrrolidin-3-yl)methyl)-4-methylpyridin-2-amine] | 12 | 26 µM | 370
3 | 12 µM | 0.175 µM | Cc1cc(N)nc(C[C@@H]2CNC[C@@H]2OCCN[C@H]2C[C@@H]2c2cccc(F)c2)c1 [Compound 2b, 6-(((3R,4R)-4-(2-((1S,2R)-2-(3-Fluorophenyl)cyclopropylamino)ethoxy)pyrrolidin-3-yl)methyl)-4-methylpyridin-2-amine] |  |  | 

Row | Structure (SMILES) | Ki (murine macrophage iNOS) | Ki (rat nNOS) | selectivity n/i (murine macrophage iNOS) | Ki (bovine eNOS) | selectivity n/e (bovine eNOS)
4 | Cc1cc(N)nc(C[C@@H]2CNC[C@@H]2OCCNC(C)Cc2cccc(F)c2)c1.Cl (mixture of isomers) [(±) 2e, 6-(((3R,4R)-4-(2-(((R/S)-1-(3-fluorophenyl)propan-2-yl)amino)ethoxy)pyrrolidin-3-yl)methyl)-4-methylpyridin-2-amine] | 10.2 µM | 0.046 µM | 220 | 68 µM | 1500
